Measured values taken from ChEMBL document CHEMBL1130056, “Novel and selective partial agonists of 5-HT3 receptors. 2. Synthesis and biological evaluation of piperazinopyridopyrrolopyrazines, piperazinopyrroloquinoxalines, and piperazinopyridopyrroloquinoxalines” (J Med Chem, 1997).

How the values were obtained:
[1] = molecular target: 5-hydroxytryptamine receptor 2A (Bos taurus, UniProt Q75Z89); assay: Binding affinity against 5-hydroxytryptamine 2A receptor was measured using [3H]ketanserin as radioligand
5-hydroxytryptamine receptor 2A, sequence (Q75Z89 whole entry): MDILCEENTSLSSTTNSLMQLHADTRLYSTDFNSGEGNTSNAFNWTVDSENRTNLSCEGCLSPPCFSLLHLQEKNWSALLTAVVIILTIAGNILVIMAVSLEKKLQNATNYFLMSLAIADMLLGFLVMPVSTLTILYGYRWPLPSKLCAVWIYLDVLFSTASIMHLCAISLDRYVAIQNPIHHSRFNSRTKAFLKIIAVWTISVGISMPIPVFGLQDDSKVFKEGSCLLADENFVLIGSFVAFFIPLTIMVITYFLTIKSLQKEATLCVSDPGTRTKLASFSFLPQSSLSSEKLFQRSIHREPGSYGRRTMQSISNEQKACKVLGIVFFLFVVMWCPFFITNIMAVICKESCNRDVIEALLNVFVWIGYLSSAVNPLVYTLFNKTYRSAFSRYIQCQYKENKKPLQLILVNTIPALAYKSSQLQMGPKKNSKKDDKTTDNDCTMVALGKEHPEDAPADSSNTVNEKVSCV
How it was run: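 Bovine frontal cortex membranes (0.6 mg protein/mL) with 0.8 nM [3H]ketanserin and 100 nM WB4101, 37 °C for 30 min, in 50 mM Tris-HCl pH 7.4 plus 5 mM MgCl2, 10 mM NaCl, 0.5 mM EDTA, 10 μM pargyline. 10 μM spiperone defined nonspecific binding. Reported as log IC50 ± SEM.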

[2] = molecular target: 5-hydroxytryptamine receptor 1B (Rattus norvegicus, UniProt P28564); assay: Binding affinity towards 5-hydroxytryptamine 1B receptor was measured using [3H]5-HT as radioligand
5-hydroxytryptamine receptor 1B, sequence (P28564 whole entry): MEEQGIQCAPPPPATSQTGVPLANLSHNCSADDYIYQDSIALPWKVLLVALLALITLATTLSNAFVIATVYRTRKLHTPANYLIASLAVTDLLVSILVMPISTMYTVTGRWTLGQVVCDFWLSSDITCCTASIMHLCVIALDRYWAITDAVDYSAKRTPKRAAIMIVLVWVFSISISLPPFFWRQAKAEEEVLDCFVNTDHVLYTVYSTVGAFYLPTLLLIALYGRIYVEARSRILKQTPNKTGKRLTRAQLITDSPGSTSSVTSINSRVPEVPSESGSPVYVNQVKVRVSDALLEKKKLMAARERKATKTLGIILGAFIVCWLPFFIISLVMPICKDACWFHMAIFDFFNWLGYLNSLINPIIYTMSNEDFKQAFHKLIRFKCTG
How it was run: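 Rat frontal cortex and striatum membranes (0.8 mg protein/mL), 2 nM [3H]-5-OH-tryptamine, 1 μM spiperone, 50 nM mesulergine; 25 °C, 30 min; 50 mM Tris-HCl pH 7.4, 4 mM CaCl2, 10 μM pargyline. Nonspecific binding with 10 μM propranolol. Expressed as log IC50 ± SEM.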

[3] = molecular target: Serotonin 3 (5-HT3) receptor; assay: Binding affinity against 5-hydroxytryptamine 3 receptor was measured using [3H]granisetron as radioligand; type: protein-complex assay
[4] = molecular target: 5-hydroxytryptamine receptor 1D (Sus scrofa, UniProt P79400); assay: Binding affinity against 5-hydroxytryptamine 1D receptor was measured using [3H]5-HT as radioligand
5-hydroxytryptamine receptor 1D, sequence (P79400 whole entry): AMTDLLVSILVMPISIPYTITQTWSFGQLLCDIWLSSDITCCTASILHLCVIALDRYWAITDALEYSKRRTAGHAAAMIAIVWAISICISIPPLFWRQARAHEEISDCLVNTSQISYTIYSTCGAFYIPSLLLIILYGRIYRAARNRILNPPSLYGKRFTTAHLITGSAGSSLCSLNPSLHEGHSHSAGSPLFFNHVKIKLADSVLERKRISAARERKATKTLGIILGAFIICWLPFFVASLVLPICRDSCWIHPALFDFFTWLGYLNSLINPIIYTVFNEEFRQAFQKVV
How it was run: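 Pig frontal cortex and striatum membranes (0.8 mg protein/mL), 2 nM [3H]-5-OH-tryptamine with 1 μM spiperone and 50 nM mesulergine, 25 °C, 30 min, 50 mM Tris-HCl pH 7.4, 4 mM CaCl2, 10 μM pargyline. Nonspecific binding with 10 μM 5-HT. Expressed as log IC50 ± SEM.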

[5] = molecular target: 5-hydroxytryptamine receptor 2C (Sus scrofa); assay: Binding affinity against 5-Hydroxytryptamine 2C Receptor was measured using [3H]N-methyl-mesulergine as radioligand
[6] = molecular target: 5-hydroxytryptamine receptor 1A (Bos taurus); assay: Binding affinity against 5-hydroxytryptamine 1A receptor was measured using [3H]8-OH-DPAT as radioligand
NG108-15 = assay: In Vitro 5-HT3 agonist activity on the [14C]guanidinium accumulation in NG 108-15 cells.; type: functional, cell-based; details: Murinae
How it was run: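 NG 108-15 cells grown 2 days, washed, then incubated 10 min at 37 °C in HEPES buffer pH 7.4 with 10 mM guanidinium chloride, 200–250 nCi [14C]guanidinium, 10 μM substance P and drug. After ice-cold choline wash, cells dissolved in NaOH and radioactivity counted. EC50 from triplicates per concentration; mean ± SEM of three determinations.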

Rattus norvegicus [7] = assay: In Vivo 5-HT3 antagonist activity in the Von Bezold-Jarisch reflex in rats at intravenous dose of 60 (ug/kg); type: functional
How it was run: (§1)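 Urethane-anesthetized (1.25 g/kg ip) fasted male Crl:CD(SD)BR rats; heart rate from carotid cannula. Compound in saline iv via jugular vein, usually 5 min before 5-HT bolus (30 μg/kg iv).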

Rattus norvegicus [8] = assay: In Vivo 5-HT3 agonist activity in the Von Bezold-Jarisch reflex decrease in heart rate in rats at 120 (ug/kg) dose.; type: functional
How it was run: (§2)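 Fasted male Crl:CD(SD)BR rats (280–320 g) under urethane (1.25 g/kg ip); heart rate from cannulated carotid artery. Compound in saline given iv via jugular cannula. Read-out is fall in heart rate as percent of pre-treatment baseline.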

Rattus norvegicus [9] = assay: In Vivo 5-HT3 antagonist activity in the Von Bezold-Jarisch reflex in rats after intravenous dose of 120 (ug/kg); type: functional; how it was run: as §1
Rattus norvegicus [10] = assay: In Vivo 5-HT3 antagonist activity in the Von Bezold-Jarisch reflex in rats and percent inhibition of bradycardia induced by 5-HT was reported; type: functional; details: read-out: ID50 (the source's name); how it was run: as §1
Rattus norvegicus [11] = assay: In Vivo 5-HT3 antagonist activity in the Von Bezold-Jarisch reflex in rats after intravenous dose of 60 (ug/kg); type: functional; how it was run: as §1
Rattus norvegicus [12] = assay: In Vivo 5-HT3 agonist activity in the Von Bezold-Jarisch reflex decrease in heart rate in rats at 60 (ug/kg) dose.; type: functional; how it was run: as §2

Row | SMILES | IC50 [1] [µM] | IC50 [2] [µM] | -Log IC50 [3] | IC50 [4] [µM] | IC50 [5] [µM] | IC50 [6] [µM] | also measured
1 | Fc1ccc(CN2CCN(Cc3nc4ccccc4n4cccc34)CC2)cc1 | 17 | 31.6 | 5.59 | 85.1 |  |  | 
2 | CN1CCN(c2nc3cc(C(F)(F)F)ccc3n3cccc23)CC1 |  |  | 5.88 |  |  |  | 
3 | COc1ccc2nc(N3CCN(Cc4ccc(F)cc4)CC3)c3cccn3c2n1 | > 100 | > 100 | 6.93 | > 100 | > 100 | 56.2 | 
4 | NCCc1c[nH]c2ccc(O)cc12 [SEROTONIN] |  |  |  |  |  |  | EC50 (NG108-15): 0.293 µM
5 | Clc1ccc2nc(N3CCN(Cc4ccccc4)CC3)c3cccn3c2c1 | > 100 | > 100 | 7.69 | > 100 | 44.7 | 89.1 | 
6 | Cc1ccnc2c1nc(N1CCN(Cc3ccccc3)CC1)c1cccn12 | 51.3 | 43.7 | 5.52 | > 100 | 57.5 | 50.1 | 
7 | Fc1ccc(CN2CCN(c3nc4sccc4n4cccc34)CC2)cc1 |  | > 100 | 8.93 |  |  |  | 
8 | c1cc2c(N3CCNCC3)nc3ccsc3n2c1 |  |  | 7.92 |  |  |  | 
9 | c1ccc(COc2ccc3nc(N4CCN(Cc5ccccc5)CC4)c4cccn4c3n2)cc1 | > 100 | > 100 | 4.43 | > 100 | > 100 | 55 | 
10 | c1ccc(CN2CCN(c3ccc4nc(N5CCN(Cc6ccccc6)CC5)c5cccn5c4n3)CC2)cc1 | > 100 | > 100 | 7.06 | > 100 | > 100 | > 100 | 
11 | C=CCN1CCN(c2nc3sccc3n3cccc23)CC1 |  |  | 9.04 |  |  |  | 
12 | CCOC(=O)N1CCN(c2nc3cccnc3n3cccc23)CC1 | > 100 | > 100 | 4.55 | > 100 |  |  | 
13 | c1ccc(CN2CCN(c3ncccc3-n3cccc3)CC2)cc1 | 7.41 | 26.3 | 7.34 | 11 |  |  | 
14 | c1cnc2c(c1)nc(N1CCN(Cc3ccc4c(c3)OCO4)CC1)c1cccn12 | 45.7 | 49 | 9.1 | > 100 |  |  | 
15 | c1ccc(N2CCN(c3nc4cccnc4n4cccc34)CC2)cc1 | > 100 | > 100 | 4.56 | > 100 |  |  | 
16 | c1ccc(CN2CCN(c3nc4ccsc4n4cccc34)CC2)cc1 |  |  | 8.85 |  |  |  | EC50 (NG108-15): 0.011 µM; Inhibition (Rattus norvegicus [7]): 42%; Inhibition (Rattus norvegicus [8]): 40%
17 | c1cnc2ccc3nc(N4CCN(Cc5ccc6c(c5)OCO6)CC4)c4cccn4c3c2c1 | 20 | 58.9 | 7.55 | 39.8 |  |  | 
18 | COc1ccc2nc(N3CCN(Cc4ccccc4)CC3)c3cccn3c2n1 | 70.8 | > 100 | 7.85 | > 100 |  |  | 

Row | SMILES | IC50 [1] [µM] | IC50 [2] [µM] | -Log IC50 [3] | IC50 [4] [µM] | IC50 [5] [µM] | IC50 [6] [µM] | also measured
19 | Fc1ccc(CN2CCN(c3nc4cccnc4n4cccc34)CC2)cc1 | 43.7 | 56.2 | 8.58 | 83.2 | 5.25 | 6.76 | 
20 | c1ccc(CN2CCN(c3nc4cccnc4n4cccc34)CC2)cc1 | 15.1 | 13.2 | 12.09 |  |  |  | EC50 (NG108-15): 0.032 µM; Inhibition (Rattus norvegicus [9]): 40%; Inhibition (Rattus norvegicus [8]): 59%
21 | Cc1ccnc2c1nc(N1CCN(Cc3ccc(F)cc3)CC1)c1cccn12 | > 100 | 70.8 | < 4 | > 100 |  |  | 
22 | c1ccc(CN2CCN(c3nc4ccc5ncccc5c4n4cccc34)CC2)cc1 | > 100 | 97.7 | 7.51 | > 100 |  |  | 
23 | CN1CCN(c2nc3cccnc3n3cccc23)CC1 | 7.94 | 0.245 | 9.01 | 0.955 | 0.275 | 0.0977 | 
24 | Clc1ccc2c(c1)nc(N1CCN(Cc3ccc4c(c3)OCO4)CC1)c1cccn12 | > 100 | 14.5 | 10.09 | 46.8 | > 100 | 9.55 | 
25 | Fc1ccc(CN2CCN(c3nc4cc(Cl)ccc4n4cccc34)CC2)cc1 | > 100 | > 100 | 7.71 | > 100 | > 100 | 40.7 | 
26 | C=CCN1CCN(c2nc3cccnc3n3cccc23)CC1 | 25.1 | 0.204 | 11.4 | 0.955 | 0.372 | 0.117 | 
27 | COc1ccc2c(c1)nc(N1CCN(Cc3ccc(F)cc3)CC1)c1cccn12 | > 100 | 69.2 | 8.18 | > 100 |  |  | EC50 (NG108-15): 0.104 µM; ED50 (Rattus norvegicus [10]): 0.0754 mg/kg; Inhibition (Rattus norvegicus [8]): 0%
28 | c1cnc2c(c1)nc(N1CCNCC1)c1cccn12 | 14.5 | 0.151 | 8.83 | 1.7 |  |  | 
29 | Fc1ccc(CN2CCN(c3nc4ccccc4n4cccc34)CC2)cc1 | 46.8 | 38 | 8.62 | > 100 |  |  | 
30 | Clc1ccc(CN2CCN(c3nc4cccnc4n4cccc34)CC2)c(Cl)c1 | > 100 | 77.6 | 5.89 | > 100 |  |  | 
31 | COc1ccc2c(c1)nc(N1CCN(CCCCn3cccn3)CC1)c1cccn12 | 1.62 | 3.55 | < 4 | > 100 |  |  | 
32 | c1ccc(CN2CCN(c3nc4ccccc4n4cccc34)CC2)cc1 | 10.5 | 12.9 | 9.45 | 24 |  |  | EC50 (NG108-15): 0.018 µM; Inhibition (Rattus norvegicus [11]): 80%; Inhibition (Rattus norvegicus [12]): 54%
33 | C=CCN1CCN(c2nc3ccc4ncccc4c3n3cccc23)CC1 | 21.4 | 19.5 | 7.71 | 5.75 |  |  | 
34 | Cc1ccc2c(c1)nc(N1CCN(Cc3ccc(F)cc3)CC1)c1cccn12 | > 100 | 10 | 7.87 | > 100 | > 100 | 12.9 | 
35 | Clc1ccc2c(c1)nc(N1CCN(Cc3ccccc3)CC1)c1cccn12 | > 100 | 19.1 | 9.54 | > 100 |  |  | EC50 (NG108-15): 0.052 µM; ED50 (Rattus norvegicus [10]): 0.0312 mg/kg; Inhibition (Rattus norvegicus [8]): 0%
